Laboratory results taken from ChEMBL document CHEMBL1125060, “Synthesis and biological evaluation of carbocyclic analogues of lyxofuranosides of 2-amino-6-substituted-purines and 2-amino-6-substituted-8-azapurines” (1990).
In brackets after ≈: the same amount, converted by molar mass.

Assays:
MRC5 [1] = test: Effect of compound treatment on yields of human cytomegalovirus (HCMV) in MRC5 (human diploid embryonic lung cells) monolayer cultures at the concentration of 32 uM; type: functional
Procedure, shortened: (§1)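 Virus yield reduction assay with HCMV strain Ad169, passaged, titrated and assayed in MRC5 human diploid embryonic lung cells. Virus yields are read as PFU. Includes a virus control and a DHPG positive control.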

P388 [2] = test: In vitro inhibition against P-388 mouse leukemia cells using growth inhibition assay at the concentration of 100 ug/mL; type: functional
Procedure, shortened: (§2)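 P-388 mouse leukemia cells in culture, by the National Cancer Institute protocol. Tested at 6.25-100 μg/mL and reported as percent growth inhibition. Carbocyclic adenosine is the positive control.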

P388 [3] = test: In vitro inhibition against P-388 mouse leukemia cells using growth inhibition assay at the concentration of 12.5 ug/mL; type: functional; procedure, shortened: as §2
P388 [4] = test: In vitro inhibition against P-388 mouse leukemia cells using growth inhibition assay at the concentration of 25 ug/mL; type: functional; procedure, shortened: as §2
P388 [5] = test: In vitro inhibition against P-388 mouse leukemia cells using growth inhibition assay at the concentration of 50 ug/mL; type: functional; procedure, shortened: as §2
P388 [6] = test: In vitro inhibition against P-388 mouse leukemia cells using growth inhibition assay at the concentration of 6.25 ug/mL; type: functional; procedure, shortened: as §2
MDCK [7] = test: In vitro antiviral activity against influenza virus (type A0/PR/8/34) in Madin-Darby canine kidney (MDCK) host cell cultures; type: functional, Canis lupus familiaris
Vero [8] = test: In vitro antiviral activity against herpes simplex virus type 1 (E-377 strain) in Vero host cell cultures (MTC/ID50); type: functional, Chlorocebus sabaeus
Procedure, shortened: (§3)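 CPE inhibition assay with HSV-1 strain E-377 replicating in Vero cells. ID50 is the minimum concentration (μg/mL) inhibiting CPE by 50%, from regression with semilog curve fitting. MTC is the minimum concentration (μg/mL) giving any cytotoxicity. TI is MTC divided by ID50.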

Vero [9] = test: (§4) In vitro antiviral activity against herpes simplex virus type 1 (E-377 strain) in Vero host cell cultures; type: functional, Chlorocebus sabaeus; procedure, shortened: as §3
Vero [10] = test: Minimum concentration (ug/mL) for in vitro antiviral activity against herpes simplex virus type 1 (E-377 strain) in Vero host cell cultures; type: functional, Chlorocebus sabaeus; procedure, shortened: as §3
Vero [11] = test: In vitro minimum drug concentration that inhibited herpes simplex virus type 1 (E-377 strain)-induced cytopathogenic effects by 50% in vero cell cultures; type: functional; conditions: Chlorocebus sabaeus, read-out: ID50 (the source's name); procedure, shortened: as §3
MRC5 [12] = test: Cytotoxicity against MRC5 (human diploid embryonic lung cells) cell monolayer cultures at the concentration of 320 uM; Slightly toxic; type: functional, cell-based
MRC5 [13] = test: Cytotoxicity against MRC5 (human diploid embryonic lung cells)cell monolayer cultures at the concentration of 1000 uM; Slightly toxic; type: functional, cell-based
MRC5 [14] = test: Cytotoxicity against MRC5 (human diploid embryonic lung cells)cell monolayer cultures at the concentration of 100 uM; type: functional
MRC5 [15] = test: Cytotoxicity against MRC5 (human diploid embryonic lung cells)cell monolayer cultures at the concentration of 32 uM; type: functional
MRC5 [16] = test: Effect of compound on yields of human cytomegalovirus (HCMV) in MRC5 (human diploid embryonic lung cells)cell monolayer cultures at the concentration of 100 uM; type: functional; procedure, shortened: as §1
MRC5 [17] = test: Effect of compound on yields of human cytomegalovirus (HCMV) in MRC5 (human diploid embryonic lung cells)cell monolayer cultures at the concentration of 3.2 uM; type: functional; procedure, shortened: as §1
MRC5 [18] = test: Effect of compound on yields of human cytomegalovirus (HCMV) in MRC5 (human diploid embryonic lung cells)cell monolayer cultures at the concentration of 320 uM; type: functional; procedure, shortened: as §1
MRC5 [19] = test: Effect of compound on yields of human cytomegalovirus (HCMV) in MRC5 (human diploid embryonic lung cells)cell monolayer cultures at the concentration of 32 uM; type: functional; procedure, shortened: as §1
MRC5 [20] = test: Effect of compound treatment on yields of human cytomegalovirus (HCMV) in MRC5 (human diploid embryonic lung cells)cell monolayer cultures at the concentration of 1000 uM; type: functional; procedure, shortened: as §1
MRC5 [21] = test: Cytotoxicity against MRC5 (human diploid embryonic lung cells)cell monolayer cultures by using MTT [3-(4,5-Dimethylthiazol-2-yl)-2,5-diphenyltetrazolium bromide]assay at the concentration of 32 uM; type: functional
Procedure, shortened: (§5)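 MRC5 human diploid embryonic lung cell monolayers. Cytotoxicity is quantified by host-cell mitochondrial reduction of MTT to MTT formazan. It was run alongside the HCMV yield reduction assay.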

MRC5 [22] = test: Cytotoxicity against MRC5 (human diploid embryonic lung cells)cell monolayer cultures by using MTT [3-(4,5-Dimethylthiazol-2-yl)-2,5-diphenyltetrazolium bromide]assay at the concentration of 100 uM; type: functional; procedure, shortened: as §5
MRC5 [23] = test: Cytotoxicity against MRC5 (human diploid embryonic lung cells) cell monolayer cultures by using MTT [3-(4,5-Dimethylthiazol-2-yl)-2,5-diphenyltetrazolium bromide]assay at the concentration of 1000 uM; type: functional; procedure, shortened: as §5
MRC5 [24] = test: Cytotoxicity against MRC5 (human diploid embryonic lung cells) cell monolayer cultures by using MTT [3-(4,5-Dimethylthiazol-2-yl)-2,5-diphenyltetrazolium bromide]assay at the concentration of 320 uM; type: functional; procedure, shortened: as §5
MRC5 [25] = test: Effect of compound on yields of human cytomegalovirus (HCMV) in MRC5 (human diploid embryonic lung cells)cell monolayer cultures at the concentration of 0 uM; type: functional; procedure, shortened: as §1
Vero [26] = test: as §4; type: functional; conditions: Chlorocebus sabaeus, read-out: ID50 (the source's name); procedure, shortened: as §3
Vero [27] = test: as §4; type: functional, Chlorocebus sabaeus; remark: listed apart in the source
Procedure, shortened: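 CPE-inhibition assay: HSV-1 strain E-377 replicating in African green monkey kidney (Vero) cells. ID50 is the minimum drug concentration (μg/mL) giving 50% CPE inhibition, taken from semilog regression curve fitting. Cytotoxicity was scored as the minimum concentration (μg/mL) showing any toxicity (MTC). TI = MTC/ID50.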

MRC5 [28] = test: Effect of compound on yields of human cytomegalovirus (HCMV) in MRC5 (human diploid embryonic lung cells)cell monolayer cultures at the concentration of 10 uM; type: functional; procedure, shortened: as §1
MDCK [29] = test: In vitro minimum drug concentration that inhibited the influenza virus-induced cytopathogenic effects by 50% in Madin-Darby canine kidney (MDCK) host cell cultures; type: functional; conditions: Canis lupus familiaris, read-out: ID50 (the source's name)
Procedure, shortened: (§6)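 MDCK host cell cultures infected with influenza A0/PR/8/34, scored for inhibition of virus-induced cytopathogenic effect (CPE). ID50 is the minimum drug concentration (μg/mL) that cut CPE by 50%, from semilog regression curve fitting. MTC is the minimum concentration (μg/mL) at which any cytotoxicity was seen. Therapeutic index is MTC divided by ID50.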

MDCK [30] = test: Minimum concentration (ug/mL) for in vitro antiviral activity against influenza virus (type A0/PR/8/34) in Madin-Darby canine kidney (MDCK) host cell cultures; type: functional, Canis lupus familiaris; procedure, shortened: as §6
MDCK [31] = test: In vitro antiviral activity against influenza virus (type A0/PR/8/34) in Madin-Darby canine kidney (MDCK) host cell cultures (MTC/ID50); type: functional, Canis lupus familiaris; procedure, shortened: as §6
Vero [32] = test: In vitro minimum drug concentration that inhibited herpes simplex virus type 1 (E-377 strain) virus-induced cytopathogenic effects by 50% in vero cells; type: functional; conditions: Chlorocebus sabaeus, read-out: ID50 (the source's name); procedure, shortened: as §3

Nc1nc2c(ncn2COC(CO)CO)c(=O)[nH]1 [GANCICLOVIR]
HCMV yield (MRC5 [1]): 2.4 log10 pfu/mL
HCMV yield reduction (MRC5 [1]): 3 log10 pfu/mL

Nc1ncnc2c1ncn2[C@@H]1C[C@H](CO)[C@@H](O)[C@H]1O [ARISTEROMYCIN]
inhibition at 100 µg/mL (P388 [2]): 100%
inhibition at 12.5 µg/mL (P388 [3]): 100%
inhibition at 25 µg/mL (P388 [4]): 100%
inhibition at 50 µg/mL (P388 [5]): 100%
inhibition at 6.25 µg/mL (P388 [6]): 100%

Nc1nc(N)c2ncn(C3CC(CO)C(O)C3O)c2n1 (centres undefined)
Virus rating (MDCK [7]): 0
inhibition at 100 µg/mL (P388 [2]): 42.3%
inhibition at 12.5 µg/mL (P388 [3]): 0%
inhibition at 25 µg/mL (P388 [4]): 0%
inhibition at 50 µg/mL (P388 [5]): 11.3%
inhibition at 6.25 µg/mL (P388 [6]): 0%
Therapeutic index (Vero [8]): 1.4
Virus rating (Vero [9]): 0.6 VR
MTC (Vero [10]): 280.3 µg/mL
IC50 (Vero [11]): 195 µg/mL (≈ 696 µM)

Nc1nc(O)c2ncn(C3CC(CO)C(O)C3O)c2n1 (centres undefined)
Virus rating (MDCK [7]): 0
Gross morphology (MRC5 [12]): Toxic
Gross morphology (MRC5 [13]): Toxic
Gross morphology (MRC5 [14]): 0
Gross morphology (MRC5 [15]): 0
HCMV yield (MRC5 [16]): 3.7 log10 pfu/mL
HCMV yield reduction (MRC5 [16]): 1.7 log10 pfu/mL
HCMV yield (MRC5 [17]): 4.9 log10 pfu/mL
HCMV yield reduction (MRC5 [17]): 0.5 log10 pfu/mL
HCMV yield (MRC5 [18]): 2.5 log10 pfu/mL
HCMV yield reduction (MRC5 [18]): 2.9 log10 pfu/mL
HCMV yield (MRC5 [19]): 4.2 log10 pfu/mL
HCMV yield reduction (MRC5 [19]): 1.2 log10 pfu/mL
HCMV yield (MRC5 [20]): < 0.6 log10 pfu/mL
HCMV yield reduction (MRC5 [20]): > 4.8 log10 pfu/mL
Control (MRC5 [21]): 103%
Control (MRC5 [22]): 97%
Control (MRC5 [23]): 88%
Control (MRC5 [24]): 93%
HCMV yield (MRC5 [25]): 5.4 log10 pfu/mL
inhibition at 100 µg/mL (P388 [2]): 71.6%
inhibition at 12.5 µg/mL (P388 [3]): 9.1%
inhibition at 25 µg/mL (P388 [4]): 42.1%
inhibition at 50 µg/mL (P388 [5]): 58.4%
inhibition at 6.25 µg/mL (P388 [6]): 0%
Virus rating (Vero [9]): 2.1
IC50 (Vero [26]): 83.4 µg/mL (≈ 297 µM)
MTC (Vero [10]): >299.3 µg/mL
TI (Vero [27]): >3.6
HCMV yield (MRC5 [28]): 4.8 log10 pfu/mL
HCMV yield reduction (MRC5 [28]): 0.6 log10 pfu/mL

Nc1nc(Cl)c2ncn(C3CC(CO)C(O)C3O)c2n1 (centres undefined)
Virus rating (MDCK [7]): 0
inhibition at 100 µg/mL (P388 [2]): 2.8%
inhibition at 12.5 µg/mL (P388 [3]): 0%
inhibition at 25 µg/mL (P388 [4]): 0%
inhibition at 50 µg/mL (P388 [5]): 0%
inhibition at 6.25 µg/mL (P388 [6]): 0%
Virus rating (Vero [9]): 0
MTC (Vero [10]): 299.7 µg/mL

Nc1ncnc2c1ncn2[C@@H]1O[C@H](CO)[C@@H](O)[C@@H]1O [VIDARABINE]
Therapeutic index (Vero [8]): 5.6
Virus rating (Vero [9]): 2.4
IC50 (Vero [26]): 4.8 µg/mL (≈ 18 µM)
MTC (Vero [10]): 26.8 µg/mL

NC(=O)c1ncn([C@@H]2O[C@H](CO)[C@@H](O)[C@H]2O)n1 [RIBAVIRIN]
IC50 (MDCK [29]): 3.1 µg/mL (≈ 12.7 µM)
MTC (MDCK [30]): 32 µg/mL
Therapeutic index (MDCK [31]): 10.3
Virus rating (MDCK [7]): 3.4

Nc1nc(Cl)c2nnn(C3CC(CO)C(O)C3O)c2n1 (centres undefined)
MTC (MDCK [30]): >256.3 µg/mL
Virus rating (MDCK [7]): 0.3
inhibition at 100 µg/mL (P388 [2]): 99.1%
inhibition at 12.5 µg/mL (P388 [3]): 0%
inhibition at 25 µg/mL (P388 [4]): 14.2%
inhibition at 50 µg/mL (P388 [5]): 40.1%
inhibition at 6.25 µg/mL (P388 [6]): 0%
Virus rating (Vero [9]): 0
MTC (Vero [10]): 300.7 µg/mL

Nc1nc(N)c2nnn(C3CC(CO)C(O)C3O)c2n1 (centres undefined)
Virus rating (MDCK [7]): 0
inhibition at 100 µg/mL (P388 [2]): 58.4%
inhibition at 12.5 µg/mL (P388 [3]): 0%
inhibition at 25 µg/mL (P388 [4]): 12.2%
inhibition at 50 µg/mL (P388 [5]): 31.5%
inhibition at 6.25 µg/mL (P388 [6]): 0%
Virus rating (Vero [9]): 0
MTC (Vero [10]): >294.8 µg/mL

Nc1nc2c(ncn2COCCO)c(=O)[nH]1 [ACYCLOVIR]
Therapeutic index (Vero [8]): >240.3
Virus rating (Vero [9]): 6.2
IC50 (Vero [32]): 0.9 µg/mL (≈ 4 µM)
MTC (Vero [10]): >255.2 µg/mL

Nc1nc(O)c2nnn(C3CC(CO)C(O)C3O)c2n1 (centres undefined)
MTC (MDCK [30]): 95 µg/mL
Virus rating (MDCK [7]): 0.2
inhibition at 100 µg/mL (P388 [2]): 63.9%
inhibition at 12.5 µg/mL (P388 [3]): 0%
inhibition at 25 µg/mL (P388 [4]): 5%
inhibition at 50 µg/mL (P388 [5]): 27.4%
inhibition at 6.25 µg/mL (P388 [6]): 0%
Virus rating (Vero [9]): 0
MTC (Vero [10]): 300.3 µg/mL
